Paper PMC7125423 (Archives of Pharmacal Research, 2020)
Several values for one entry are separate records, joined by “and”; a condition that tells them apart may be missing. Equal values may be shown once.

Tests used:
neuraminidase = format: cell-based, influenza virus A/Font Monmouth/47(H1N1, FM1)
[1] = molecular target: influenza H1N1 virus neuraminidase (Influenza A virus, UniProt P03468); test: Neuraminidase inhibition screening assay; format: biochemical
[2] = tested on: influenza virus A/Font Monmouth/47(H1N1, FM1); format: cell-based
MDCK cells = test: Cell viability assay; format: cell-based, canine; details: 24 h, MTT
Method in brief: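 Confluent MDCK cells (grown in DMEM with 10% FBS, penicillin and streptomycin, 5% CO2) were exposed to graded concentrations of test compound for 24 h. Viability was measured by MTT. The maximum non-toxic dose was taken from this assay and then used in the infection assays.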

IAV nucleoprotein (NP) = test: Indirect immunofluorescence of viral NP in H1N1-infected MDCK cells; format: cell-based, influenza virus A/Font Monmouth/47(H1N1, FM1); details: at MNTD, 8 h after infection, compared to virus group
Method in brief: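 Confluent MDCK monolayers were infected with 100 μL of 100 TCID50 H1N1 for 2 h at 37 °C. Inoculum was removed and test compound was added at its maximum non-toxic dose in DMEM. At 8 h post-infection, cells were fixed in ice-cold acetone/methanol (40:60) for 15 min. Staining used mouse anti-NP monoclonal antibody (1:100 in PBS, 1 h), then Alexa Fluor 488 anti-mouse IgG (1:100, 1 h), with DAPI for nuclei; imaged by fluorescence microscopy.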

TNF-α = test: Cytokine in lung homogenate of IAV-infected mice; format: in vivo; details: day 5 after infection; different doses, except 25 mg/kg/day
Method in brief: (§1)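 Female SPF NIH mice (13–15 g) were infected with mouse-adapted IAV A/Font Monmouth/47 (H1N1, FM1). Controls were normal and placebo (saline, 0.5% Tween 80) groups. On day 5 post-infection, lungs were homogenised and centrifuged (4000×g, 15 min, 4 °C), and supernatants were stored at −80 °C. Cytokines were measured by anti-mouse ELISA kits; n = 10; mean ± SD of 3 separate experiments.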

[3] = Dose safety of curcumin in mice; format: in vivo; details: 100 mg/kg/day
[4] = tested on: influenza A/Font Monmouth/47(H1N1, FM1) virus; test: Survival experiments in IAV-infected mice; format: in vivo, NIH mice; details: 100, 50 and 25 mg/kg/day, pre-infection and post-infection, oral gavage, 2 LD50, vs placebo
IL-6 = test: Cytokine in lung homogenate of IAV-infected mice; format: in vivo; details: day 5 after infection; different doses (100, 50, 25 mg/kg/day)
Method in brief: as §1

IFN-γ = test: Cytokine in lung homogenate of IAV-infected mice; format: in vivo; details: day 5 after infection; different doses (100, 50, 25 mg/kg/day)
Method in brief: as §1

[5] = tested on: influenza A/Font Monmouth/47(H1N1, FM1) virus; parameters: species or system NIH mice; details: mouse, in vivo
[6] = IC50, NA activity inhibition assay

Chain of influenza H1N1 virus neuraminidase (P03468 whole entry): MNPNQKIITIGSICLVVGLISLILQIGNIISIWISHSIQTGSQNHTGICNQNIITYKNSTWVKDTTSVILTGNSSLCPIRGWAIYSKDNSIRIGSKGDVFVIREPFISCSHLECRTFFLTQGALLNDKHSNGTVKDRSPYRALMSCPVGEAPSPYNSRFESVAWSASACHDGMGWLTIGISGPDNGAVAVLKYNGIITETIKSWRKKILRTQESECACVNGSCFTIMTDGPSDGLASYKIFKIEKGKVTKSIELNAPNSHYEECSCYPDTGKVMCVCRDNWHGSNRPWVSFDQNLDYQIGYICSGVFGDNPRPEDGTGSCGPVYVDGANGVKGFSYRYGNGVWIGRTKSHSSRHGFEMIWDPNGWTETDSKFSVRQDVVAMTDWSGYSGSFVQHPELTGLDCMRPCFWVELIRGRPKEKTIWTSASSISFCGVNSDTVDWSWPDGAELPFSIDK

Row | Compound | decrease of NA activity (neuraminidase) | neuraminidase activity in cell supernatant (neuraminidase) [mU/mL] | IC50 [1, 6] [µM] | decrease of mRNA expression level of M gene [2] | mRNA expression level of M gene [2] [µM] | MNTD (maximum non-toxic dose) (MDCK cells) [µM] | viral NP localisation (immunofluorescence) (IAV nucleoprotein (NP)) | also measured
1 | O=C(/C=C/c1ccc(O)cc1)CC(=O)/C=C/c1ccc(O)cc1 [Bisdemethoxycurcumin] | 2.45 fold | 0.40 ± 0.01 | 70.1 | about 2.13 fold | 0.47 ± 0.11 | 20 | a strong green fluorescent signal was observed in the cytoplasm | –
2 | COc1ccc(/C=C/C(=O)/C=C(O)/C=C/c2ccc(OC)c(OC)c2)cc1OC [Dimethylcurcumin] | – | – | 1610 | – | – | – | – | –
3 | COc1cc(/C=C/C(=O)CC(=O)/C=C/c2ccc(O)c(OC)c2)ccc1O [Curcumin] | about 2.04 fold | 0.48 ± 0.03 | 450 | about 5.26 fold | 0.19 ± 0.03 | 25 | less NP was observed in the cytoplasm | TNF-α level in lung homogenate (TNF-α): significantly attenuated the increases; weight and clinical symptoms (dose safety) [3]: remained stable in weight and showed no significant clinical symptoms; average survival time [4]: prolonged the average survival time; death protection rate [4]: promote the death protection rate significantly; IL-6 level in lung homogenate (IL-6): significantly attenuated the increases; IFN-γ level in lung homogenate (IFN-γ): significantly attenuated the increases; Lung index inhibition [5]: 22.42% and 23.6% and 35.75^** %; Lung pathological change degree [5]: 1.10 ± 0.39 and 0.92 ± 0.47 and 1.02 ± 0.55
4 | COc1cc(/C=C/C(=O)CC(=O)CCc2ccc(O)c(OC)c2)ccc1O [Dihydrocurcumin] | ~1.81 fold | 0.54 ± 0.02 | – | ~1.20 fold | 0.83 ± 0.09 | 20 | a strong green fluorescent signal was observed in the cytoplasm | IC50 ([1]; NA activity inhibition assay): 219 µM; pIC50 (expt.) ([1]; converted from IC50): 3.66
5 | COc1cc(CCC(O)CC(O)CCc2ccc(O)c(OC)c2)ccc1O (centres unmarked) [Octahydrocurcumin] | – | – | 1530 | – | – | – | – | –
6 | CCC(CC)O[C@@H]1C=C(C(=O)O)C[C@H](N)[C@H]1NC(C)=O [Oseltamivir carboxylate, reference compound] | – | – | – | about 11.11 fold | – | – | – | –
7 | COc1cc(CCC(=O)CC(=O)CCc2ccc(O)c(OC)c2)ccc1O [Tetrahydrocurcumin] | – | – | 203 | – | – | – | – | –
8 | COc1cc(CCC(=O)CC(O)CCc2ccc(O)c(OC)c2)ccc1O (centres unmarked) [Hexahydrocurcumin] | – | – | 33700 | – | – | – | – | IC50 ([1]; pIC50 (expt.), converted from IC50): 33900 µM
9 | COc1cc(/C=C/C(O)=C/C(=O)/C=C/c2ccc(O)cc2)ccc1O [Demethoxycurcumin] | – | – | 200 | – | – | – | – | –
10 | [2H]C([2H])([2H])Oc1cc(/C=C/C(=O)CC(=O)/C=C/c2ccc(O)c(OC([2H])([2H])[2H])c2)ccc1O [Curcumin-d6] | – | – | – | – | – | – | – | pIC50 (expt.) ([1]; converted from IC50): 1.73
11 | NC(=O)c1ncn([C@@H]2O[C@H](CO)[C@@H](O)[C@H]2O)n1 [Ribavirin, reference compound] | – | – | – | – | – | – | – | Lung index [5]: 0.94 ± 0.29; Lung index inhibition [5]: 43%; Lung pathological change degree [5]: 0.87 ± 0.52
12 | Tetramethylcurcumin | 2.65 fold | 0.37 ± 0.06 | – | about 3.85 fold | 0.26 ± 0.07 | 15 | less NP was observed in the cytoplasm | IC50 ([1]; NA activity inhibition assay): 226 µM; pIC50 (expt.) ([1]; converted from IC50): 3.65
13 | COc1cc(/C=C/C(=O)CC(=O)/C=C/c2ccc(O)c(OC)c2)ccc1O [Curcumin-d6] | – | – | – | – | – | – | – | IC50 ([1]; NA activity inhibition assay): 18800 µM
